# PGE2 EP2 inh = blocks the human prostaglandin E2 receptor EP2; inhibition, % at 25 µM; 260,000 compounds, 0.52% hits; C6 glioma cells expressing human EP2, cAMP TR-FRET; cells stimulated with saturating PGE2; P43116; AID 1422;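 active = percent inhibition above 40 after rounding to a whole number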;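 also: rat C6 glioma host cells with rolipram phosphodiesterase inhibitor present; the protocol text gives 20 µM as final concentration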
# Target sequence (P43116 whole entry, looked up): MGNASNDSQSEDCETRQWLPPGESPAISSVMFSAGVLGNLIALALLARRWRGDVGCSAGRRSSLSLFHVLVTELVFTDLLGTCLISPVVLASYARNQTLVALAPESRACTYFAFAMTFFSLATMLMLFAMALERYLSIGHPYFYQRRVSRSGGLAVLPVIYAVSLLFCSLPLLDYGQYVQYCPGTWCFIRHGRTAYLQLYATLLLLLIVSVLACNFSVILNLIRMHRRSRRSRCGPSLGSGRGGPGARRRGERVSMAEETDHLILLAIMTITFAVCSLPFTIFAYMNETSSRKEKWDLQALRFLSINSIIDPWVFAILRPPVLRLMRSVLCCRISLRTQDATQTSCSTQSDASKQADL
# Granule exo inh = blocks lytic granule exocytosis; TALL-104 LAMP-1 surface exposure, flow cytometry; cells stimulated with thapsigargin and PMA; inhibition, % at 10 µM; 360,000 compounds, 0.66% hits;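 active = inhibition above about 55%, limit read from the data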
# T cell HTS = T cell immune modulation candidate; 2C CD8+ T cell-vesicle binding, flow cytometry; active compounds read low; response (vesicle binding), % at 7 µM; 330,000 compounds, 0.068% hits;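 active = response, share of CD8 T cells binding vesicles, and their 90th percentile fluorescence all below set limits, cut at about 80% in these data, passing the limit was not always enough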;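 also: values below 100% mean blocked vesicle binding to the CD8+ T cells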
#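 Read-out – percent CD8+ FL2 mean versus row control · System – murine 2C transgenic CD8+ T lymphocytes · Times – 1.5 h cell–vesicle binding at 37 °C, then 20 min icy labelling · Control set – naked vesicles low, QL9 vesicles with vehicle high · Detection – cytometric PE anti-B7-1 and Alexa647 anti-CD8 signals after 1% paraformaldehyde fixation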
# EP2 modulator = EP2 receptor (human) modulation; EP2-expressing cells, cAMP HTRF FRET, PGE2 co-stimulation; P43116; induction, % at 25 µM; 260,000 compounds, 0.83% hits;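 active = compounds whose cAMP rise, as percent of the full-agonist control response, exceeds 60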;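 also: rat C6 glioma line stably carrying human EP2 under a CMV promoter; the protocol text gives 20 µM as final concentration; 100% = response of wells given 1 µM PGE2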
# MC4R ag barr = agonists of human melanocortin 4 receptor (MC4R) beta-arrestin | P32245 | U2OS MC4R beta-arrestin complementation, luminescence; percent of melanotan II response, DMSO zero | activation, % at 8.9 µM | 360,000 compounds, 0.98% hits | AID 540308;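 active = activation above a per-plate cutoff, the mean activation of sample wells on that plate plus 3 SD, cut at about 8% in these data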
# MC4R antag cAMP = antagonists of human melanocortin 4 receptor (MC4R) | 360,000 compounds, 0.48% hits | inhibition, % at 6.5 µM | MC4R-expressing cells, MTII-stimulated cAMP, LANCE TR-FRET | AID 540295;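 active = inhibition above its plate's cutoff, the mean of tested wells on that plate plus 3 SD, cut at about 29% in these data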;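 also: 0% = Melanotan II alone and 100% = Melanotan II plus saturating MCL0020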
#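 Assay system: U2OS cells stably expressing human melanocortin 4 receptor (MC4R) / Dosing: 6.5 µM / Timing: compound 30 min, challenge 1 h, detection 1 h / Measured by: Eu-cAMP/anti-cAMP TR-FRET, emission 671 nm / Replicates: singlicate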
# MC4R barr ag = human MC4R beta-arrestin agonism confirmation; 2,400 compounds, 31% hits; U2OS MC4R beta-arrestin recruitment, luminescence; scaled DMSO 0%, Melanotan II 100%; activation, % at 8.9 µM; shares compounds with MC4R ag barr;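 active = mean activation across replicates above the hit cutoff set in the earlier primary screen, cut at about 8% in these data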
# MOR-DOR barr ag = activates mu-delta opioid heterodimer, MC4R agonist counter-screen; shares compounds with MC4R ag barr; U2OS PathHunter beta-arrestin, beta-gal luminescence; percent of deltorphin B response, DMSO zero; activation, % at 9.2 µM; 2,400 compounds, 5.8% hits; AID 602194;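 active = mean activation across replicates exceeds the hit threshold derived in the earlier primary screen, cut at about 18% in these data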;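 also: 100% = deltorphin B at 0.9 µM final and 0% = DMSO alone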
# Numbers without * were called inactive; i = inactive; · = no result shown. Sampled rows, rich in hits. Any-hit rate of the full collection: about 2.6%.
SMILES,PGE2 EP2 inh,Granule exo inh,T cell HTS,EP2 modulator,MC4R ag barr,MC4R antag cAMP,MC4R barr ag,MOR-DOR barr ag
Cc1cc(O)c(-c2cc(C(=O)NCc3ccc4c(c3)OCO4)[nH]n2)cc1C,5.2,1.1,267.3,-41.8,1.3,1.8,·,·
C/C(=N/NC(=O)CNC(=O)c1ccc2c(c1)OCO2)c1ccc2c(c1)CCCC2,6.2,10.4,245.4,-42.1,11.7*,4.2,1.5,4.2
O=C1C(=O)c2ccccc2C(O)=C1C(C1=C(O)c2ccccc2C(=O)C1=O)c1ccc(Cl)cc1,37.0,·,·,23.2,·,·,·,·
CCOc1ccc(NC(=O)COC(=O)c2ncc(Cl)c(Cl)c2Cl)cc1,4.6,-0.6,143.7,-22.8,2.0,3.2,·,·
Cn1c(CC(=O)NNC(=O)c2ccc(F)cc2F)nc2ccccc21,·,-2.1,374.4,·,-1.5,3.6,·,·
COc1ccc(N2CCN(C(=O)CSc3nc4[nH]ncc4c(=O)n3-c3ccc(Br)cc3)CC2)cc1,7.0,-1.1,383.5,2.8,-4.1,12.6,·,·
CC(/C=C/C=C/c1ccccc1)=N/NC(=O)CNc1ccc(C)cc1,2.9,5.2,198.2,-31.7,13.8*,-17.6,0.8,3.5
CCCC(=O)Nc1ccc(-c2csc(N/N=C\c3ccncc3)n2)cc1,6.7,13.1,388.5,-48.9,18.7*,10.7,3.0,7.8
CCn1nnc(-c2ccccc2NC(=O)c2cc(OC)c(OC)c(OC)c2)n1,19.9,14.5,552.3,38.3,0.4,1.6,·,·
CCOc1ccc(OCC)c(NC(=O)c2nnn(CC(=O)Nc3cc(C)cc(C)c3)c2N)c1,·,-2.7,466.7,·,42.2*,0.4,18.5*,8.6
Cn1nc(-c2ccc(Cl)cc2)cc1NC(=O)CC(C)(C)CC(=O)O,9.4,-3.3,131.2,-16.4,0.8,9.2,·,·
CN(C)S(=O)(=O)c1ccc2[nH]cc(/C=C/c3nc4ccccc4c(=O)n3-c3ccccc3)c2c1,12.6,1.7,·,-51.8,12.6*,1.3,9.2*,5.4
COC(=O)c1sc(NC(=O)/C=C/c2ccc(C)o2)nc1C,4.3,8.2,385.5,-2.9,12.3*,-1.4,4.3,1.2
CC1(C)C(=O)Nc2ccccc2N1C(=O)COC(=O)c1cccnc1,·,-2.2,0.0,·,1.5,-1.5,·,·
CCCCCCOc1ccc(N2C(=O)CC(S/C(N)=N/N=C(\C)c3cccs3)C2=O)cc1 (stereo not drawn),11.7,2.5,416.8,33.5,21.3*,11.6,15.0*,2.3
COc1ccc(-c2nc(C#N)c(NCc3ccccc3Cl)o2)cc1OC,4.3,-0.4,i,-63.0,12.9*,-11.9,7.6,5.2
O=C(Nc1ccccc1)c1ccc(Cn2cc(C(F)(F)F)ccc2=O)cc1,6.7,-1.5,550.5,-1.6,-0.6,3.1,·,·
COc1ccc(-c2nc(-c3ccc(NC(=O)c4ccc(Br)o4)cc3)no2)cc1OC,11.5,-1.4,248.5,3.9,44.9*,0.0,21.6*,45.7*
CC1(C(=O)NCc2ccccc2)Cc2c(-c3ccc(C(N)=O)cc3)ccnc2O1 (stereo not drawn),·,-1.9,·,·,-0.3,-10.2,·,·
CC(c1ccc(F)cc1)n1cc(S(=O)(=O)N2CCCC2)ccc1=O (stereo not drawn),·,-3.7,168.3,·,-1.7,-0.2,·,·
O=C(CC1NCCc2ccccc21)Nc1ccc(Cl)cc1 (stereo not drawn),5.4,-2.2,225.8,-58.2,3.7,6.2,·,·
Oc1ccc(Nc2ncnc3scc(-c4ccccc4)c23)cc1,6.3,6.4,376.5,16.6,12.5*,4.5,7.9,6.4
CCCCOc1ccc(C(=O)N2CCN(CC(=O)Nc3ccc(C)cc3)CC2)cc1OC,·,5.6,315.2,·,-1.1,-0.5,·,·
COc1ccc(CC(=O)Nc2ccc(-c3noc(-c4ccccc4OC)n3)cc2)cc1,6.6,-4.8,381.1,-18.7,16.1*,0.3,23.9*,14.0
Cc1ccc2nc(-c3cccc(NS(C)(=O)=O)c3)cc(-c3ccccc3)c2c1,2.3,-0.3,132.5,23.2,11.0*,0.0,7.5,3.1
Cc1cccc(NCC(=O)N/N=C\c2cccc(Oc3ccccc3)c2)c1,4.6,5.4,462.8,8.2,11.9*,-1.9,3.3,3.6

# Screening results deposited in PubChem by several laboratories.
